# Biological target: T1, Farnesyltransferase (Saccharomyces cerevisiae S288c, UniProt P22007+P29703)
# T1 sequence (P29703 whole entry): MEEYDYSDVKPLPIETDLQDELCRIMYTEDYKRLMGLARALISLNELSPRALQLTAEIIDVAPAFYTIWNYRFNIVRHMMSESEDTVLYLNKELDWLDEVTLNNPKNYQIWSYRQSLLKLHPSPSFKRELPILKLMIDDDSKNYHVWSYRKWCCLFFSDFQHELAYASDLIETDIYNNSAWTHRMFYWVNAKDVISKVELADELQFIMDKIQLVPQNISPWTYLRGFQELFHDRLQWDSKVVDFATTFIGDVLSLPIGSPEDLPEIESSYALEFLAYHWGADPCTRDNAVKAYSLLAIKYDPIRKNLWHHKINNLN
# T1 sequence (P22007 whole entry): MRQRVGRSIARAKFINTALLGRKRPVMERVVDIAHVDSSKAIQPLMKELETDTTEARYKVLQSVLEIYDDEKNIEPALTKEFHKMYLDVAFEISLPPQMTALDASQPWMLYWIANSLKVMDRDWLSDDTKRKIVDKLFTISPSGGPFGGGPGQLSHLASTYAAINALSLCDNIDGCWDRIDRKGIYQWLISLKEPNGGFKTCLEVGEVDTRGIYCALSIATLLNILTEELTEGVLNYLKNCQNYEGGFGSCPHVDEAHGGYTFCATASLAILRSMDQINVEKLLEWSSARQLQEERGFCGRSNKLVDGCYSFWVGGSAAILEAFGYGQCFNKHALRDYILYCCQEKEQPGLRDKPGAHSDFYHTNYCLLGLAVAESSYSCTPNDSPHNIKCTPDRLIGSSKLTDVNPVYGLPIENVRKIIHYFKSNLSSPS
# Experiment: Inhibitory activity against farnesyltransferase.
# Type: protein-complex assay
# Conditions: not given
# Method in brief: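 Yeast FTase, GST fused at the N-terminus of the β-subunit, expressed in E. coli DH5α and purified on glutathione-agarose. Buffer: 50 mM Tris/HCl pH 7.4, 5 mM MgCl2, 10 μM ZnCl2, 5 mM DTT. Substrates: 7 μM dansyl-GCVLS, 20 μM FPP. Inhibitor in 1% DMSO. IC50 from initial velocities at four or five concentrations, three independent runs, mean ± SD.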
row,IC50,SMILES
1,400 nM,Cc1ccccc1CC(=O)Nc1ccc(NC(=O)[C@@H](N)CS)cc1C(=O)c1ccccc1
2,540 nM,Cc1cccc(CC(=O)Nc2ccc(NC(=O)[C@@H](N)CS)cc2C(=O)c2ccccc2)c1
3,120 nM,N[C@@H](CS)C(=O)Nc1ccc(NC(=O)Cc2ccc(Cl)cc2Cl)c(C(=O)c2ccccc2)c1
4,700 nM,N[C@@H](CS)C(=O)Nc1ccc(NC(=O)CCC(=O)O)c(C(=O)c2ccccc2)c1
5,420 nM,N[C@@H](CS)C(=O)Nc1ccc(NC(=O)Cc2cccc(Cl)c2Cl)c(C(=O)c2ccccc2)c1
6,4600 nM,N[C@@H](CS)C(=O)Nc1ccc(NC(=O)c2cccc3ccccc23)c(C(=O)c2ccccc2)c1
7,725 nM,N[C@@H](CS)C(=O)Nc1ccc(NC(=O)Cc2ccc(C(F)(F)F)cc2)c(C(=O)c2ccccc2)c1
8,36 nM,N[C@@H](CS)C(=O)Nc1ccc(NC(=O)C(c2ccccc2)c2ccccc2)c(C(=O)c2ccccc2)c1
9,7600 nM,CC(=O)Nc1ccc(NC(=O)[C@@H](N)CS)cc1C(=O)c1ccccc1
10,85 nM,N[C@@H](CS)C(=O)Nc1ccc(NS(=O)(=O)Cc2ccccc2)c(C(=O)c2ccccc2)c1
11,76 nM,N[C@@H](CS)C(=O)Nc1ccc(NC(=O)Cc2ccc(Br)cc2)c(C(=O)c2ccccc2)c1
12,105 nM,N[C@@H](CS)C(=O)Nc1ccc(NC(=O)Cc2ccc(Cl)cc2)c(C(=O)c2ccccc2)c1
13,1420 nM,N[C@@H](CS)C(=O)Nc1ccc(NC(=O)C(=O)c2ccccc2)c(C(=O)c2ccccc2)c1
14,1290 nM,N[C@@H](CS)C(=O)Nc1ccc(NC(=O)CCc2ccccc2)c(C(=O)c2ccccc2)c1
15,650 nM,N[C@@H](CS)C(=O)Nc1ccc(NC(=O)Cc2ccccc2)c(C(=O)c2ccccc2)c1
16,1800 nM,COC(=O)CCC(=O)Nc1ccc(NC(=O)[C@@H](N)CS)cc1C(=O)c1ccccc1

row,IC50,SMILES
1,380 nM,N[C@@H](CS)C(=O)Nc1ccc(NC(=O)Cc2cccc3ccccc23)c(C(=O)c2ccccc2)c1
2,480 nM,N[C@@H](CS)C(=O)Nc1ccc(NC(=O)Cc2ccc(Cl)c(Cl)c2)c(C(=O)c2ccccc2)c1
3,8600 nM,CC(CC(=O)Nc1ccc(NC(=O)[C@@H](N)CS)cc1C(=O)c1ccccc1)CC(C)(C)C (stereo not given in full)
4,115 nM,N[C@@H](CS)C(=O)Nc1ccc(NC(=O)Cc2ccc([N+](=O)[O-])cc2)c(C(=O)c2ccccc2)c1
5,340 nM,N[C@@H](CS)C(=O)Nc1ccc(NC(=O)Cc2c(Cl)cccc2Cl)c(C(=O)c2ccccc2)c1
6,2400 nM,COC(=O)CCCC(=O)Nc1ccc(NC(=O)[C@@H](N)CS)cc1C(=O)c1ccccc1
7,2400 nM,N[C@@H](CS)C(=O)Nc1ccc(NC(=O)Cc2cc(Cl)ccc2Cl)c(C(=O)c2ccccc2)c1
8,4780 nM,N[C@@H](CS)C(=O)Nc1ccc(NC(=O)c2ccccc2)c(C(=O)c2ccccc2)c1
9,650 nM,CC(C(=O)Nc1ccc(NC(=O)[C@@H](N)CS)cc1C(=O)c1ccccc1)c1ccccc1 (stereo not given in full)
10,550 nM,N[C@@H](CS)C(=O)Nc1ccc(NC(=O)CCCC(=O)O)c(C(=O)c2ccccc2)c1
11,535 nM,N[C@@H](CS)C(=O)Nc1ccc(NC(=O)Cc2cc(Cl)cc(Cl)c2)c(C(=O)c2ccccc2)c1
12,77 nM,Cc1ccc(CC(=O)Nc2ccc(NC(=O)[C@@H](N)CS)cc2C(=O)c2ccccc2)cc1
13,100 nM,Cc1ccc(CS(=O)(=O)Nc2ccc(NC(=O)[C@@H](N)CS)cc2C(=O)c2ccccc2)cc1
14,460 nM,N[C@@H](CS)C(=O)Nc1ccc(NC(=O)Cc2ccc3ccccc3c2)c(C(=O)c2ccccc2)c1
15,545 nM,COc1ccc(CC(=O)Nc2ccc(NC(=O)[C@@H](N)CS)cc2C(=O)c2ccccc2)cc1

# System: THP-1
# Experiment: Antiproliferative activity against THP-1 cell line
# Type: functional
# Conditions: Homo sapiens
# Method in brief: (§1)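 Suspended human leukaemic lines (K-562, HL-60, THP-1) grown in RPMI 1640 with penicillin/streptomycin and 10% FBS. About 10 000 cells per well in bicarbonate medium without HEPES. Test substances added in serial twofold dilutions (1:2 to 1:1024). Incubation 72 h, 37 °C, 5% CO2, humidified. Cells counted electronically, each count the mean of three. GI50 read where the concentration–response curve crosses 50% of control counts.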
row,GI50,SMILES
1,14900 nM,N[C@@H](CS)C(=O)Nc1ccc(NC(=O)Cc2ccc(Br)cc2)c(C(=O)c2ccccc2)c1

# System: K562
# Experiment: Antiproliferative activity against K562 cell line
# Type: functional
# Conditions: Homo sapiens
# Method in brief: as §1
row,GI50,SMILES
1,7900 nM,N[C@@H](CS)C(=O)Nc1ccc(NC(=O)Cc2ccc(Br)cc2)c(C(=O)c2ccccc2)c1
2,8100 nM,Cc1ccc(CC(=O)Nc2ccc(NC(=O)[C@@H](N)CS)cc2C(=O)c2ccccc2)cc1

# System: HL-60
# Experiment: Antiproliferative activity against HL60 cell line
# Type: functional
# Conditions: Homo sapiens
# Method in brief: as §1
row,GI50,SMILES
1,4200 nM,N[C@@H](CS)C(=O)Nc1ccc(NC(=O)Cc2ccc(Br)cc2)c(C(=O)c2ccccc2)c1

# Source: ChEMBL document CHEMBL1134575, “Synthesis, molecular modeling, and structure-activity relationship of benzophenone-based CAAX-peptidomimetic farnesyltransferase inhibitors” (J Med Chem, 2001)
